Assay results reported in ChEMBL document CHEMBL1124174, “Substituted benzamides. 1. Potential nondopaminergic antagonists of chemotherapy-induced nausea and emesis” (J Med Chem, 1988).
pIC50: −log10 of the molar value.

Tests used:
Mustela putorius furo [1] = assay: In vivo antagonism of cisplatin-induced emesis in ferret measured as emetic episodes, twice the dose of mg/kg and in 3 ferrets; type: functional
How it was run: (§1)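 Nonfasted castrated male Fitch ferrets (1–1.5 kg) had jugular catheters implanted ≥48 h earlier under anesthesia. Compounds or saline were given iv twice, 5 min before and 90 min after cisplatin (12 mg/kg iv; 12 mg/mL in warm 0.9% saline). Emesis was observed up to 4 h; events within 1 min counted as one episode. Results were given as mean emetic episodes and % protection versus a pooled historical/concurrent control. t test versus saline.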

Mustela putorius furo [2] = assay: In vivo antagonism of cisplatin-induced emesis in ferret measured as percentage protection for twice the dose of 3 mg/kg and in 3 ferrets; type: functional; how it was run: as §1
[3] = target: D(2) dopamine receptor (Canis lupus familiaris) (UniProt Q9GJU1); assay: In vivo antagonism activity against dopamine D2 receptor was measured as emesis in dog when administered subcutaneously; type: functional, organism-based
Sequence of D(2) dopamine receptor (Canis lupus familiaris) (Q9GJU1 whole entry): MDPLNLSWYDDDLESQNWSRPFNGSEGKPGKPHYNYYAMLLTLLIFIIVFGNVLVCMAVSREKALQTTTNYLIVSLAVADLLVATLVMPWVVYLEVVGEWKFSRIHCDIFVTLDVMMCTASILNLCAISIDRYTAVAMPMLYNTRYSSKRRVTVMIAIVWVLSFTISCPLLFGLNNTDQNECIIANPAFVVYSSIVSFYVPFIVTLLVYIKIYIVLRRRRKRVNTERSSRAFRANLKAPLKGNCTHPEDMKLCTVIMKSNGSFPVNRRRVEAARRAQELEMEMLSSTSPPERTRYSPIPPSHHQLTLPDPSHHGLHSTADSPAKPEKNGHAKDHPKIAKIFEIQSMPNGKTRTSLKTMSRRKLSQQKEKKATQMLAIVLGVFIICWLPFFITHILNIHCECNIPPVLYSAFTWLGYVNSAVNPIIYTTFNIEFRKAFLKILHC

[4] = target: D(2) dopamine receptor (Rattus norvegicus) (UniProt P61169); assay: In vivo antagonism activity against D2 receptor was measured as stereotypy in rat when administered subcutaneously; type: functional, organism-based
Sequence of D(2) dopamine receptor (Rattus norvegicus) (P61169 whole entry): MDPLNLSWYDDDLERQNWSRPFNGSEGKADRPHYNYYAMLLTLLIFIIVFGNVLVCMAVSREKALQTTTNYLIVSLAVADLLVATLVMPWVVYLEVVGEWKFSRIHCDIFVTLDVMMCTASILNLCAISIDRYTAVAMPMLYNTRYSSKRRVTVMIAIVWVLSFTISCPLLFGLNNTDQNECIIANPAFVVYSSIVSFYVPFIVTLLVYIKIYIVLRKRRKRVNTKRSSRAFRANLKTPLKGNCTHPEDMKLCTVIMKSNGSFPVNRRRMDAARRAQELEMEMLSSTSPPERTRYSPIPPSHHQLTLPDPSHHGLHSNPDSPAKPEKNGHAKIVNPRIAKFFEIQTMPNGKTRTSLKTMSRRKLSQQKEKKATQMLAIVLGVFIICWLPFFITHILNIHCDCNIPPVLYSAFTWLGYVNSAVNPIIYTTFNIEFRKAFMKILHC
How it was run: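 Male Long Evans rats (275 g) were dosed sc in dilute aqueous HCl (pH 4.5-5.5) 30 min before apomorphine (1 mg/kg sc).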

[5] = target: D(2) dopamine receptor (Rattus norvegicus) (UniProt P61169); assay: In vivo antagonistic activity against dopamine D2 receptor was measured as catalepsy in rat when administered subcutaneously; type: functional, organism-based
How it was run: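 Male Long Evans rats (275 g) received graded sc doses in dilute aqueous HCl (pH 4.5-5.5). They were observed 180 min for catalepsy, scored when the animal stayed stationary ≥15 s on a four-cork template.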

Mustela putorius furo [6] = assay: in vivo antagonism of cisplatin-induced emesis in ferret measured as emetic episodes, twice the dose of 3 mg/kg and in 3 ferrets; type: functional
How it was run: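 Nonfasted castrated male Fitch ferrets (1–1.5 kg) carried jugular vein catheters implanted at least 48 h earlier under general anesthesia. Test compound or saline was given iv twice, 5 min before and 90 min after cisplatin (12 mg/kg iv; 12 mg/mL in warm saline). Emesis was watched for 4 h, with events within 1 min counted as one episode. % protection is relative to a pooled historical-plus-concurrent control, with t test versus saline.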

D(2) dopamine receptor = D(2) dopamine receptor (Rattus norvegicus, UniProt P61169); assay: In vitro antagonistic activity against Dopamine receptor D2 was evaluated for the inhibition of [3H]spiperone binding
Sequence of D(2) dopamine receptor (P61169 whole entry): as above
How it was run: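 Rat striatal membranes were prepared by differential centrifugation in 50 mM Tris pH 7.4 at 4 °C. Membrane protein (10 mg) was incubated 15 min at 37 °C with 0.1 nM [3H]spiperone and varying competitor concentrations. Buffer: 50 mM Tris HCl pH 7.5, 0.1% ascorbic acid, pargyline, 120 mM NaCl, 5 mM KCl, 2 mM CaCl2, 1 mM MgCl2. (+)-Butaclamol defined nonspecific binding. Bound ligand was collected by filtration and scintillation counted. IC50 by log-logit regression.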

Mustela putorius furo [7] = assay: In vivo antagonism of cisplatin-induced emesis in ferret measured as percentage protection for twice the dose of 1 mg/kg and in 3 ferrets; type: functional; how it was run: as §1
Mustela putorius furo [8] = assay: In vivo antagonism of cisplatin-induced emesis in ferret measured as emetic episodes, twice the dose of 3 mg/kg and in 3 ferrets; type: functional; how it was run: as §1
Canis familiaris [9] = assay: In vivo antagonism of cisplatin-induced emesis in dog measured as emetic episodes, twice the dose of 3 mg/kg in 2 dogs; type: functional, Canis lupus familiaris
How it was run: (§2)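 Nonfasted mature male or female beagles were dosed sc twice, 30 min before and 120 min after cisplatin (3 mg/kg iv; 3 mg/mL in warm 0.9% saline, used immediately). Emesis was observed up to 5 h; events within 2 min counted as one episode. Results were given as mean emetic episodes and % protection versus a dynamic control (historical and concurrent saline means pooled). t test versus saline.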

Canis familiaris [10] = assay: In vivo antagonism of cisplatin-induced emesis in dog measured as emetic episodes, twice the dose of 6 mg/kg in 2 dogs; type: functional, Canis lupus familiaris; how it was run: as §2
Mustela putorius furo [11] = assay: In vivo antagonism of cisplatin-induced emesis in ferret measured as percentage protection for twice the dose of 31 mg/kg and in 3 ferrets; type: functional; details: dose 1 mg/kg; in the assay text read “1 mg/kg” for “31 mg/kg”; how it was run: as §1
Canis familiaris [12] = assay: In vivo antagonism of cisplatin-induced emesis in dog measured as percentage protection for twice the dose of 6 mg/kg in 2 dogs; type: functional, Canis lupus familiaris; how it was run: as §2
Canis familiaris [13] = assay: In vivo antagonism of cisplatin-induced emesis in dog measured as percentage protection for twice the dose of 3 mg/kg in 2 dogs; type: functional, Canis lupus familiaris; how it was run: as §2
Mustela putorius furo [14] = assay: In vivo antagonism of cisplatin-induced emesis in ferret measured as emetic episodes, twice the dose of 1 mg/kg and in 3 ferrets; type: functional; how it was run: as §1
Mustela putorius furo [15] = assay: In vivo antagonism of cisplatin-induced emesis in ferret measured as emetic episodes, twice the dose of 3 mg/kg and in 2 ferrets; type: functional; how it was run: as §1
Canis familiaris [16] = assay: In vivo antagonism of cisplatin-induced emesis in dog measured as percentage protection for twice the dose of 1 mg/kg in 2 dogs; type: functional, Canis lupus familiaris; how it was run: as §2
Mustela putorius furo [17] = assay: In vivo antagonism of cisplatin-induced emesis in ferret measured as percentage protection for twice the dose of 3 mg/kg and in 2 ferrets; type: functional; how it was run: as §1
Canis familiaris [18] = assay: In vivo antagonism of cisplatin-induced emesis in dog measured as emetic episodes, twice the dose of 1 mg/kg in 2 dogs; type: functional, Canis lupus familiaris; how it was run: as §2
Canis familiaris [19] = assay: In vivo antagonism of cisplatin-induced emesis in dog measured as percentage protection for twice the dose of 6 mg/kg in 3 dogs; type: functional, Canis lupus familiaris
How it was run: (§3)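 Nonfasted mature male or female beagles received test compound or saline sc twice, 30 min before and 120 min after cisplatin (3 mg/kg iv; 3 mg/mL in warm 0.9% saline, used at once). Emesis observed up to 5 h. Emetic episode = expulsion of stomach content; events within 2 min counted as one. Protection calculated against a dynamic control (historical mean pooled with concurrent saline control).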

Canis familiaris [20] = assay: In vivo antagonism of cisplatin-induced emesis in dog measured as emetic episodes, twice the dose of 6 mg/kg in 3 dogs; type: functional, Canis lupus familiaris; how it was run: as §3

SMILES	Protection (Mustela putorius furo [2]) [%]	ED50 [3] [mg/kg]	ED50 [4] [mg/kg]	ED50 [5] [mg/kg]	pIC50 (D(2) dopamine receptor)	Emetic episodes (Mustela putorius furo [8])	further results
CCN(CC)CCNC(=O)c1cc(Cl)c(N)cc1OCC(C)OC (stereo not given)	86	> 3	> 40	> 40	< 6.00		Emetic episodes (Mustela putorius furo [1]): 3; Emetic episodes (Mustela putorius furo [6]): 1; Protection (Mustela putorius furo [7]): 57%
C#CCOc1cc(N)c(Cl)cc1C(=O)NCCN(CC)CC	50	> 1	> 40	> 40	< 6.00	3.3	Emetic episodes (Canis familiaris [9]): 3.5; Emetic episodes (Canis familiaris [10]): 2; Protection (Mustela putorius furo [11]): 40%; Protection (Canis familiaris [12]): 73%; Protection (Canis familiaris [13]): 72%; Emetic episodes (Mustela putorius furo [14]): 4.3
CCN(CC)CCNC(=O)c1cc(Cl)c(N)cc1OCOCCOC		> 3	> 40	> 40	< 6.00		Emetic episodes (Mustela putorius furo [15]): 0; Protection (Canis familiaris [16]): 72%; Protection (Mustela putorius furo [17]): 100%; Emetic episodes (Canis familiaris [18]): 3.5
O=c1[nH]c2ccccc2n1CCCN1CCC(n2c(=O)[nH]c3cc(Cl)ccc32)CC1 [DOMPERIDONE]	50	0.08	> 40	> 40		3.3	Protection (Canis familiaris [19]): 30%; Emetic episodes (Canis familiaris [20]): 9.7
